The source made the active and inactive calls. No cut-off for these calls is given here.
Legend:
MCF7 [1] = assay: Antiproliferative activity against ER expressing human MCF7 cells after 72 hrs by MTT assay; assay type: functional, cell-based; details: MCF7, 72 h
Method in brief: (§1)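 Cells seeded at 2.5×10^4 cells/mL, held 24 h at 37°C, then dosed from ethanol stocks over 1 nM–100 μM for 72 h; vehicle 1% v/v ethanol. MTT added to 1 mg/mL final, 2 h in dark at 37°C, DMSO solubilisation 20 min RT, absorbance read. Viability set relative to untreated controls; IC50 from % viability vs concentration. Triplicate wells, ≥3 experiments, mean ± SEM. MCF-7 grown in MEM with 10% FBS, 2 mM glutamine and 1% non-essential amino acids; MDA-MB-231 grown in DMEM with 10% FBS and 2 mM glutamine.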

MDA-MB-231 [2] = assay: Antiproliferative activity against ER-independent human MDA-MB-231 cells after 72 hrs by MTT assay; assay type: functional, cell-based; details: MDA-MB-231, 72 h; method in brief: as §1
Bos taurus = species on record: Bos taurus; assay: Inhibition of bovine tubulin polymerization at 10 uM after 60 mins by spectrophotometric analysis
Method in brief: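 Purified bovine brain tubulin in G-PEM buffer (80 mM PIPES pH 6.9, 0.5 mM MgCl2, 1 mM EGTA, 1 mM GTP, 10.2% glycerol) was mixed with drug at 10 μM or 1% ethanol vehicle. Assembly was started by warming from 4 to 37°C and turbidity read at 340 nm every 30 s for 60 min at 37°C. Run in triplicate.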

MCF7 [3] = assay: Effect on microtubule network in human MCF7 cells assessed as microtubule depolymerization at 500 nM after 16 hrs by confocal microscopic analysis; assay type: functional, cell-based
Method in brief: (§2)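 MCF-7 cells seeded at 1×10^5 per well on chamber glass slides, exposed 16 h (vehicle 1% v/v ethanol). Permeabilised with 0.1% Triton X-100 in PBS, fixed in methanol 30 min at -20°C, blocked in 5% BSA. Stained with DM1A anti-tubulin (1:20, 1 h RT), then FITC rabbit anti-mouse (1:200, 1 h RT). Mounted with DAPI and imaged by confocal microscopy; three separate experiments.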

MCF7 [4] = assay: Antimitotic activity in human MCF7 cells assessed as mitotic catastrophe at 500 nM after 16 hrs using DAPI staining based immunofluorescence analysis; assay type: functional, cell-based; method in brief: as §2
MCF7 [5] = assay: Cell cycle arrest in human MCF7 cells assessed as accumulation at sub-G1 phase at 500 nM after 48 hrs by propidium iodide staining based flow cytometric analysis (reference value: 1.65+/-0.38%); assay type: functional
MCF7 [6] = assay: Cell cycle arrest in human MCF7 cells assessed as accumulation at G1 phase at 500 nM after 48 hrs by propidium iodide staining based flow cytometric analysis (reference value: 60.22+/-3.1%); assay type: functional
MCF7 [7] = assay: Cell cycle arrest in human MCF7 cells assessed as accumulation at S phase at 500 nM after 48 hrs by propidium iodide staining based flow cytometric analysis (reference value: 8.77+/-0.9%); assay type: functional
MCF7 [8] = assay: Cell cycle arrest in human MCF7 cells assessed as accumulation at G2/M phase at 500 nM after 48 hrs by propidium iodide staining based flow cytometric analysis (reference value: 52.02+/-5.9%); assay type: functional
MCF7 [9] = assay: Cell cycle arrest in human MCF7 cells assessed as appearance of polyploidy at 500 nM after 48 hrs by propidium iodide staining based flow cytometric analysis (reference value: 8.33+/-2.5%); assay type: functional
MDA-MB-231 [10] = assay: Antiproliferative activity against ER-independent human MDA-MB-231 cells assessed as cell death at 10 uM after 72 hrs by LDH assay
MCF7 [11] = assay: Effect on microtubule network in human MCF7 cells assessed as microtubule depolymerization at 100 nM after 16 hrs by confocal microscopic analysis; assay type: functional, cell-based; method in brief: as §2
MCF7 [12] = assay: Antimitotic activity in human MCF7 cells assessed as mitotic catastrophe at 100 nM after 16 hrs using DAPI staining based immunofluorescence analysis; assay type: functional, cell-based; method in brief: as §2
MCF7 [13] = assay: Cell cycle arrest in human MCF7 cells assessed as accumulation at sub-G1 phase at 100 nM after 48 hrs by propidium iodide staining based flow cytometric analysis (reference value: 1.65+/-0.38%); assay type: functional
MCF7 [14] = assay: Cell cycle arrest in human MCF7 cells assessed as accumulation at G1 phase at 100 nM after 48 hrs by propidium iodide staining based flow cytometric analysis (reference value: 60.22+/-3.1%); assay type: functional
MCF7 [15] = assay: Cell cycle arrest in human MCF7 cells assessed as accumulation at S phase at 100 nM after 48 hrs by propidium iodide staining based flow cytometric analysis (reference value: 8.77+/-0.9%); assay type: functional
MCF7 [16] = assay: Cell cycle arrest in human MCF7 cells assessed as accumulation at G2/M phase at 100 nM after 48 hrs by propidium iodide staining based flow cytometric analysis (reference value: 52.02+/-5.9%); assay type: functional
MCF7 [17] = assay: Cell cycle arrest in human MCF7 cells assessed as appearance of polyploidy at 100 nM after 48 hrs by propidium iodide staining based flow cytometric analysis (reference value: 8.33+/-2.5%); assay type: functional
MCF7 [18] = assay: Antiproliferative activity against ER expressing human MCF7 cells assessed as cell death at 10 uM after 72 hrs by LDH assay

| SMILES | IC50 (MCF7 [1]) [nM] | IC50 (MDA-MB-231 [2]) [nM] | Activity (MDA-MB-231 [10]) [%] | further results |
| --- | --- | --- | --- | --- |
| CCOc1ccc([C@@H]2[C@@H](c3ccccc3)C(=O)N2c2cc(OC)c(OC)c(OC)c2)cc1 (relative stereo) | 220 | 830 | 5.4 | inhibition (Bos taurus): Active; Activity (MCF7 [3]): Active; Activity (MCF7 [4]): Active; Activity (MCF7 [5]): 13.97%; Activity (MCF7 [6]): 21.18%; Activity (MCF7 [7]): 9.49%; Activity (MCF7 [8]): 47.53%; Activity (MCF7 [9]): 7.4% |
| COc1ccc(/C=C/[C@@H]2[C@@H](c3ccccc3)C(=O)N2c2cc(OC)c(OC)c(OC)c2)cc1 (relative stereo) | 1990 |  |  |  |
| COc1cc(N2C(=O)[C@H](c3ccccc3)[C@H]2c2ccc(OC)c(OC)c2OC)cc(OC)c1OC | 1120 | 1960 | 6.1 |  |
| COc1ccc(/C=C\c2cc(OC)c(OC)c(OC)c2)cc1O [COMBRETASTATIN A4] | 5 |  | 4.3 | inhibition (Bos taurus): Active; Activity (MCF7 [11]): Active; Activity (MCF7 [12]): Active; Activity (MCF7 [13]): 9.43%; Activity (MCF7 [14]): 23.57%; Activity (MCF7 [15]): 10.66%; Activity (MCF7 [16]): 52.02%; Activity (MCF7 [17]): 8.36%; Activity (MCF7 [18]): 5.5% |
| COc1ccc(C2(c3ccc(OC)cc3)C(c3ccccc3)C(=O)N2c2cc(OC)c(OC)c(OC)c2)cc1 (stereo unspecified) | 640 |  |  |  |
| COc1cc(N2C(=O)[C@H](c3ccccc3)[C@H]2c2ccc(N(C)C)cc2)cc(OC)c1OC (relative stereo) | 850 | 5660 |  | Activity (MCF7 [18]): 10.4% |
| COc1cc([C@@H]2[C@@H](c3ccccc3)C(=O)N2c2cc(OC)c(OC)c(OC)c2)cc(OC)c1OC (relative stereo) | 69800 | 65600 | 0 |  |
| COc1cc(OC)c([C@@H]2[C@@H](c3ccccc3)C(=O)N2c2cc(OC)c(OC)c(OC)c2)cc1OC (relative stereo) | 46900 | 38900 | 0 |  |
| COc1cc(N2C(=O)[C@H](c3ccccc3)[C@H]2c2ccc(F)cc2)cc(OC)c1OC (relative stereo) | 350 | 1140 | 0 |  |
| COc1ccc([C@@H]2[C@@H](c3ccccc3)C(=O)N2Cc2cc(OC)c(OC)c(OC)c2)cc1 (relative stereo) | 38600 |  |  |  |
| COc1cc(OC)c([C@@H]2[C@@H](c3ccccc3)C(=O)N2c2cc(OC)c(OC)c(OC)c2)c(OC)c1 (relative stereo) | 18700 | 5740 | 0 |  |
| COc1ccc(C2(c3ccccc3)C(c3ccccc3)C(=O)N2c2cc(OC)c(OC)c(OC)c2)cc1 (stereo unspecified) | 430 |  |  |  |
| COc1ccc([C@@H]2[C@@H](c3ccccc3)C(=O)N2c2cc(OC)c(OC)c(OC)c2)cc1OC (relative stereo) | 460 | 530 | 0 | Activity (MCF7 [18]): 3% |
| COc1cc(N2C(=O)C(c3ccccc3)C2(c2ccccc2)c2ccccc2)cc(OC)c1OC (stereo unspecified) | 3840 |  |  |  |
| COc1ccc([C@@H]2[C@@H](c3ccccc3)C(=O)N2c2cc(OC)c(OC)c(OC)c2)cc1Br (relative stereo) | 1420 |  |  |  |
| COc1cc(N2C(=O)[C@H](c3ccccc3)[C@H]2c2ccc3ccccc3c2)cc(OC)c1OC (relative stereo) | 440 |  |  |  |

Source: ChEMBL document CHEMBL1828551, “Synthesis, biochemical and molecular modelling studies of antiproliferative azetidinones causing microtubule disruption and mitotic catastrophe” (Eur J Med Chem, 2011)
